Test results taken from ChEMBL document CHEMBL4014332, “Multitargeted Imidazoles: Potential Therapeutic Leads for Alzheimer's and Other Neurodegenerative Diseases” (J Med Chem, 2017).

Assays:
Rattus norvegicus [1] = species: Rattus norvegicus; test: Inhibition of 5-LOX-mediated LTB4 production in arachidonic acid-stimulated RBL1 cells at 10 uM preincubated for 2 hrs followed by A23187 induction for 15 mins by LC/MS/MS analysis relative to control
Procedure, shortened: (§1)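 RBL-1 cells grown in RPMI/10% FBS, plated 9 × 10⁵ cells/well, held 2 h at 37 °C, then given compound for 2 h (screen at 10 μM, then concentration–response in triplicate). Stimulation was 12 μM A23187 for 15 min. Supernatants were extracted with MeOH/0.01% BHT and LTB₄ quantified by UPLC-MS/MS in negative ion mode.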

[2] = Change in total alpha-tubulin levels in human QBI293 cells at 10 uM after 4 hrs by ELISA relative to control; format: cell-based; settings: qbi293, 4 h
Procedure, shortened: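 QBI-293 cells grown in DMEM/10% FBS at 37 °C, 5% CO2, plated 6 × 10⁵ cells/well, left overnight, then given vehicle or compound (1 and 10 μM) for 4 h. Cells were lysed in RIPA with protease inhibitors, 1 mM PMSF and 1 μM TSA, then spun at 100000g for 30 min. Total α-tubulin was measured by ELISA, normalized by BCA protein, expressed as fold change vs DMSO, triplicate, two-tailed unpaired t test.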

[3] = Change in total alpha-tubulin levels in human QBI293 cells at 1 uM after 4 hrs by ELISA relative to control; settings: qbi293, 4 h
Cyclooxygenase = molecular target: T1, Cyclooxygenase (Rattus norvegicus, UniProt P35355+Q63921); test: Inhibition of COX-mediated PGD2/PGE2 production in arachidonic acid-stimulated RBL1 cells preincubated for 2 hrs followed by A23187 induction for 15 mins by LC/MS/MS analysis
T1 sequence (P35355 whole entry): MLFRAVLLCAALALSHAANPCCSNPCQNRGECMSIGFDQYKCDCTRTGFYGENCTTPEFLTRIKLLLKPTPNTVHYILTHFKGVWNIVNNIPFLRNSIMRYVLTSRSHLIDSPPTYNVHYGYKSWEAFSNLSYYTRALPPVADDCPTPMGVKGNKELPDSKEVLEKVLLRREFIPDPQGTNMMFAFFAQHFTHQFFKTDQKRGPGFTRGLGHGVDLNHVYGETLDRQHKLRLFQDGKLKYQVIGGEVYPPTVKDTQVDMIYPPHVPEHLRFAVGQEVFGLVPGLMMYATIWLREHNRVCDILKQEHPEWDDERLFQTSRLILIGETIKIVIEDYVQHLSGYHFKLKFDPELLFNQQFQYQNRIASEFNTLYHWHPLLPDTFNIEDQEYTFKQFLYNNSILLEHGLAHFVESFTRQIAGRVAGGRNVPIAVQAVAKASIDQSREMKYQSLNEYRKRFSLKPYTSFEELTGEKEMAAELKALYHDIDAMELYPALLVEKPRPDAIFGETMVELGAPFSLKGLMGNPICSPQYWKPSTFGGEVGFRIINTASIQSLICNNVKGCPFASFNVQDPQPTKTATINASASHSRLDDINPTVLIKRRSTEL
T1 sequence (Q63921 whole entry): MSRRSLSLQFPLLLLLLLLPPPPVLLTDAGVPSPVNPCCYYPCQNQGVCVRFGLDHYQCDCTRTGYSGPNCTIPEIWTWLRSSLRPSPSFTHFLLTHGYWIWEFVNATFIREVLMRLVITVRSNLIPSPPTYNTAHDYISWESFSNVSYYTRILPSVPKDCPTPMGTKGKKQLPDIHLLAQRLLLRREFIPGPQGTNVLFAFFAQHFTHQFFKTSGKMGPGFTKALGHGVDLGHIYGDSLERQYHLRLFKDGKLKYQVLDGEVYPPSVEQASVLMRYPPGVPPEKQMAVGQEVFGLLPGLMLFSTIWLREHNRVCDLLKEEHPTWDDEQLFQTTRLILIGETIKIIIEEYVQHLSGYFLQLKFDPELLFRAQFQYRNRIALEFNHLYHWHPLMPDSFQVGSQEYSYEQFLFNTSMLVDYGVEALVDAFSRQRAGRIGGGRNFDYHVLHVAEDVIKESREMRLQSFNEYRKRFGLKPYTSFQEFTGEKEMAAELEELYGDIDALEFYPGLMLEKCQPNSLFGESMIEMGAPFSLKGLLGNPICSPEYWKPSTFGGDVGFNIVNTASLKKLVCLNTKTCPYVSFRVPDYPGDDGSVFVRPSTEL
Procedure, shortened: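 RBL-1 cells in RPMI/10% FBS, 9 × 10⁵ cells/well, held 2 h, then exposed to compound for 2 h at multiple concentrations in triplicate. Stimulation was 12 μM A23187 for 15 min. Eicosanoids were extracted with MeOH/0.01% BHT, and PGD₂ plus PGE₂ measured by UPLC-MS/MS (negative ion, 351 > 315).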

[4] = Inhibition of 5-LOX-mediated LTB4 production in arachidonic acid-stimulated RBL1 cells preincubated for 2 hrs followed by A23187 induction for 15 mins by LC/MS/MS analysis; settings: Rattus norvegicus, RBL-1; procedure, shortened: as §1
[5] = Drug uptake in mouse brain at 2 mg/kg, ip administered as cassette dosing after 1 hr by LC-MS/MS method; format: ADME, organism-based; settings: read-out: Drug uptake
Procedure, shortened: (§2)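 Groups of three 2–5-month-old CD-1 or B6SJL mice, sexes kept separate, were cassette-dosed i.p. in DMSO at 2 mg/kg with two or three compounds given together. Plasma and brain homogenate levels were measured at a single time point and scaled proportionally up to 5 mg/kg. The brain/plasma ratio was derived from these, reported as mean ± SD.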

[6] = Plasma concentration in mouse at 2 mg/kg, ip administered as cassette dosing after 1 hr by LC-MS/MS method; format: ADME, organism-based; procedure, shortened: as §2
[7] = Ratio of drug level in brain to plasma in mouse at 2 mg/kg, ip administered as cassette dosing; format: ADME, organism-based; settings: read-out: BPR; procedure, shortened: as §2
Homo sapiens = species: Homo sapiens; test: Induction of microtubule stabilization in human QBI293 cells assessed as increase in acetylated tubulin levels at 1 uM after 4 hrs by ELISA relative to control; format: cell-based
Procedure, shortened: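 QBI-293 cells grown in DMEM/10% FBS at 37 °C, 5% CO2, plated 6 × 10⁵ cells/well overnight, then treated with vehicle or compound (1 and 10 μM) for 4 h. Lysis was in RIPA with protease inhibitors, 1 mM PMSF and 1 μM TSA, followed by 100000g spin for 30 min. Acetylated α-tubulin was measured by ELISA on BCA-quantified supernatant, reported as fold change vs DMSO, at least triplicate, t test.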

[8] = Drug uptake in mouse brain at 5 mg/kg, ip administered as single dose after 1 hr by LC-MS/MS method; format: ADME, organism-based; settings: read-out: Drug uptake
Procedure, shortened: (§3)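 Groups of three CD-1 or B6SJL mice, 2–5 months old, sexes not mixed, received a single 5 mg/kg i.p. dose in DMSO. Compound was quantified in plasma and brain homogenate at a single time point, and the brain/plasma ratio was derived from these. Values are mean ± SD.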

[9] = Plasma concentration in mouse at 5 mg/kg, ip administered as single dose after 1 hr by LC-MS/MS method; format: ADME, organism-based; procedure, shortened: as §3
[10] = Ratio of drug level in brain to plasma in mouse at 5 mg/kg, ip administered as single dose; format: ADME, organism-based; settings: read-out: BPR; procedure, shortened: as §3
[11] = molecular target: Cyclooxygenase (Rattus norvegicus) (UniProt P35355+Q63921); settings: at 10 nM
Rattus norvegicus [12] = species: Rattus norvegicus; settings: at 10 nM

Cc1ccc(F)c(-c2cnc(Cl)n2-c2ccc(Cl)cc2)c1F
inhibition (Rattus norvegicus [1]): 69%
fold change (FC) [2]: 0.8
FC [3]: 0.9

COc1ccc(-n2c(-c3c(F)cc(F)cc3F)cnc2Cl)cc1
inhibition (Rattus norvegicus [1]): 75%
Activity [3]: Non-Toxic
IC50 (Cyclooxygenase): 9.8 µM
IC50 [4]: 20.8 µM
concentration at 1 h [5]: 210 nM
concentration at 1 h [6]: 210 nM
Kp [7]: 0.9

Fc1cccc(F)c1-c1cncn1-c1ccc(Cl)cc1
inhibition (Rattus norvegicus [1]): 46%
fold change (FC) [2]: 1.2

COc1cc(F)c(-c2c(Cl)nc(C)n2-c2ccc(Cl)cc2)c(F)c1
inhibition (Rattus norvegicus [1]): 88%
fold change (FC) (Homo sapiens): 7.1
fold change (FC) [2]: 0.6
FC [3]: 0.3

Fc1cccc(F)c1-c1c(Cl)ncn1-c1ccc(Cl)cc1
inhibition (Rattus norvegicus [1]): 76%
Activity [3]: Non-Toxic
IC50 (Cyclooxygenase): 2.4 µM
IC50 [4]: 13.8 µM
concentration at 1 h [5]: 700 nM
concentration at 1 h [6]: 400 nM
Kp [7]: 1.9

Cc1nc(Cl)c(-c2c(F)ccc(F)c2F)n1-c1ccc(Cl)c(F)c1
inhibition (Rattus norvegicus [1]): 75%
fold change (FC) (Homo sapiens): 3.9
fold change (FC) [2]: 0.8
FC [3]: 0.7

Cc1ncn(-c2ccc(Cl)cc2)c1-c1c(F)ccc(Cl)c1F
inhibition (Rattus norvegicus [1]): 71%
Activity [3]: Non-Toxic
IC50 (Cyclooxygenase): 12.1 µM
IC50 [4]: 13.4 µM
concentration at 1 h [5]: 600 nM
concentration at 1 h [6]: 500 nM
Kp [7]: 1.4

COc1cc(F)c(-c2c(Cl)nc(Cl)n2-c2ccc(Cl)cc2)c(F)c1
inhibition (Rattus norvegicus [1]): 38%
fold change (FC) (Homo sapiens): 3.3
fold change (FC) [2]: 0.6
FC [3]: 0.3

Fc1ccc(Br)c(F)c1-c1c(Cl)ncn1-c1ccc(Cl)cc1
inhibition (Rattus norvegicus [1]): 78%
Activity [3]: Non-Toxic
IC50 (Cyclooxygenase): 6.5 µM
IC50 [4]: 7.8 µM
concentration at 1 h [8]: 240 nM
concentration at 1 h [9]: 260 nM
Kp [10]: 0.9

Fc1cccc(F)c1-c1cnc(Cl)n1-c1ccc(Cl)cc1
inhibition (Rattus norvegicus [1]): 92%
Activity [3]: Non-Toxic
IC50 (Cyclooxygenase): 15 µM
IC50 [4]: 10.7 µM
concentration at 1 h [8]: 900 nM
concentration at 1 h [9]: 480 nM
Kp [10]: 1.9

Fc1ccc(F)c(-c2c(Cl)ncn2-c2ccc(Cl)cc2)c1F
inhibition (Rattus norvegicus [1]): 69%
Activity [3]: Non-Toxic
IC50 (Cyclooxygenase): 2.9 µM
IC50 [4]: 2.4 µM
concentration at 1 h [8]: 700 nM
concentration at 1 h [9]: 300 nM
Kp [10]: 2.8

CC(C)c1ccc2c(c1)c(SC(C)(C)C)c(CC(C)(C)C(=O)O)n2Cc1ccc(Cl)cc1
inhibition [11]: < 10%
inhibition (Rattus norvegicus [12]): 70%

Cc1cc(F)c(-c2c(Cl)ncn2-c2ccc(Cl)cc2)c(F)c1
inhibition (Rattus norvegicus [1]): 75%
Activity [3]: Non-Toxic
IC50 (Cyclooxygenase): 1.8 µM
IC50 [4]: 11.7 µM
concentration at 1 h [5]: 300 nM
concentration at 1 h [6]: 110 nM
Kp [7]: 2.5

Fc1ccc(F)c(-c2cnc(Cl)n2-c2ccc(Cl)cc2)c1
inhibition (Rattus norvegicus [1]): 96%
Activity [3]: Non-Toxic
IC50 (Cyclooxygenase): 2.2 µM
IC50 [4]: 2.5 µM
concentration at 1 h [5]: 200 nM
concentration at 1 h [6]: 60 nM
Kp [7]: 3.3

Cc1nc(C)n(-c2ccc(Cl)cc2)c1-c1c(F)cccc1F
inhibition (Rattus norvegicus [1]): 40%
fold change (FC) [2]: 1.2

Cc1ncn(-c2ccc(Cl)cc2)c1-c1c(F)ccc(F)c1F
inhibition (Rattus norvegicus [1]): 74%
fold change (FC) [2]: 1.2
IC50 (Cyclooxygenase): 4.7 µM
IC50 [4]: 23.7 µM
concentration at 1 h [5]: 400 nM
concentration at 1 h [6]: 200 nM
Kp [7]: 1.9

C[C@H](Nc1c(-c2c(F)cc(OCCCN(C)C)cc2F)c(Cl)nc2ncnn12)C(F)(F)F
fold change (FC) (Homo sapiens): 6
fold change (FC) [2]: 0.7
FC [3]: 0.4

Clc1ccc(-n2cnc(Cl)c2-c2ccccc2)cc1
inhibition (Rattus norvegicus [1]): 71%
Activity [3]: Non-Toxic
IC50 (Cyclooxygenase): 1 µM
IC50 [4]: 12.5 µM
concentration at 1 h [5]: 200 nM
concentration at 1 h [6]: 80 nM
Kp [7]: 2.4

Fc1ccc(Cl)c(F)c1-c1c(Cl)ncn1-c1ccc(Cl)cc1
inhibition (Rattus norvegicus [1]): 63%
Activity [3]: Non-Toxic
IC50 (Cyclooxygenase): 2.2 µM
IC50 [4]: 9.5 µM
concentration at 1 h [8]: 400 nM
concentration at 1 h [9]: 190 nM
Kp [10]: 2.1

Fc1cc(-n2cnc(Cl)c2-c2c(F)ccc(F)c2F)ccc1Cl
inhibition (Rattus norvegicus [1]): 66%
Activity [3]: Non-Toxic
IC50 (Cyclooxygenase): 4.6 µM
IC50 [4]: 6 µM
concentration at 1 h [8]: 700 nM
concentration at 1 h [9]: 240 nM
Kp [10]: 3

COc1ccc(F)c(-c2c(Cl)nc(Cl)n2-c2ccc(Cl)cc2)c1F
inhibition (Rattus norvegicus [1]): 88%
fold change (FC) (Homo sapiens): 5.1
fold change (FC) [2]: 0.9
FC [3]: 0.4
